Here are results for one compound from publication PMC6146057 (ACS chemical neuroscience, 2018).

In data set [1] the target is P-gp (Homo sapiens, UniProt P08183). In words: MDCK P-gp efflux and permeability. The data set is classed as in vitro ADME.
Data set [2] is described as follows: Rat brain homogenate binding. The data set is classed as in vitro ADME.
Data set [3] addresses cytochrome P450 3A4 (Homo sapiens, UniProt P08684). Put plainly: CYP450 inhibition in human liver microsomes, 3A4. The data set is classed as in vitro ADME. On the technique in general: Liver microsomes are vesicles of endoplasmic reticulum, rich in cytochrome P450 enzymes.
Data set [4] in a line: Plasma protein binding by equilibrium dialysis, rat. The data set is classed as in vitro ADME. The following applies: pH 7.4. A digest of the protocol:
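Plasma spiked with test article was dialysed against 25 mM phosphate buffer, pH 7.4, by equilibrium dialysis for 4 h at 37 °C with shaking. Aliquots from each chamber were matrix-matched, extracted with ice-cold acetonitrile, centrifuged and quantified by LC/MS/MS.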
(Equilibrium dialysis compares concentrations on both sides of a semipermeable membrane.)

The subject of data set [5] is layer V medial prefrontal cortex fEPSPs. In words: Extracellular field electrophysiology in layer V prelimbic mPFC slices. Further details: species or system mouse. Summed up:
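Coronal prelimbic slices (400 μm) recovered in NMDG-HEPES solution (pH 7.3) for 8–10 min at 32 °C, then were perfused with ACSF at 2 mL/min and 30–32 °C. Layer V fEPSPs were evoked from layers II–III (200 μs, 0.05 Hz) or optically in ChR2-injected mice. Compound alone was bath-applied for 20 min. Alternatively, 10 μM compound was applied for 10 min, then with 3 μM OxoM for 10 min. Slope was measured 46–50 min after washout.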

The subject of data set [6] is rat M2-M5. In words: Calcium mobilization selectivity, rat M2-M5. The data set is classed as cell-based. The following applies: Figure 4B. Summed up: (§1)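 Muscarinic receptor-expressing CHO cells were plated at 20,000 cells/well in medium without G418 the day before. They were loaded with 1.15 μM Fluo-4 AM for 45 min at 37 °C in HBSS with 20 mM HEPES and 2.5 mM probenecid. Test compound (10-point 1:3 series, top final 30 μM) was added for 2.5 min, then EC20 ACh for 1 min. Calcium flux was fitted with a four-parameter logistic curve.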
In general terms: Calcium flux is commonly read through the fluorescence of an indicator in the cells.

For data set [7], the target named is T1, M1 (Homo sapiens, UniProt P11229).
T1 sequence (P11229 1-460): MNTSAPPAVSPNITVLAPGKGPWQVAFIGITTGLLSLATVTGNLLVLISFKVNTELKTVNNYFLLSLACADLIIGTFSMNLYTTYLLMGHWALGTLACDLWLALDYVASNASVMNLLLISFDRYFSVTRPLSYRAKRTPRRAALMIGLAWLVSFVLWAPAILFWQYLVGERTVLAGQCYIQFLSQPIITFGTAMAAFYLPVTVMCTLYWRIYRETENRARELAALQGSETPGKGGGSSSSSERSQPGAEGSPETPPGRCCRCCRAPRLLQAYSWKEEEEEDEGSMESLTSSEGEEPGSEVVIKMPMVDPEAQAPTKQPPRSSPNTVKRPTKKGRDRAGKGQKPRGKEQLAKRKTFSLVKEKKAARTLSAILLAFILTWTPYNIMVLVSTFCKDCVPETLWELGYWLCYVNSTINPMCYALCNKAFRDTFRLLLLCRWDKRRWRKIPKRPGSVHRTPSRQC
Put plainly: Calcium mobilization assay, high expression human M1 cell line. The data set is classed as cell-based. Summed up:
as §1

For data set [8], the target named is T2, dog M1 (Canis lupus familiaris, UniProt A0A8I3RVA9).
T2 sequence (A0A8I3RVA9 1-460): T1 sequence (P11229 1-460) with V155I, P246R, A248T, A265T, Q312P, K331R, D335E, P343A, D393N
In words: Calcium mobilization assay, low expression M1 dog line. The data set is classed as cell-based.

As a reminder, the Papp is a coefficient for how fast a substance crosses the barrier. Read a low Papp as poor permeation. What is called efflux ratio is the permeability from basolateral to apical divided by that in the opposite direction, in the common usage. In general, fraction unbound refers to the share of the substance not bound to proteins or other matrix. Higher therefore signals much free substance. The term IC50 denotes the point on the concentration scale where inhibition reaches its midpoint. A low value points to inhibition by little substance. In general, EC50 refers to the concentration giving half of the maximal effect.

The structures appear in SMILES notation. Changes are numbered by the printed parent chain. Where “and” joins values, the source holds several entries; their conditions need not be identical. Equal values may be shown once. Read-outs that look alike come from different tables or passages of the source.

Chain of P-gp (P08183 whole entry): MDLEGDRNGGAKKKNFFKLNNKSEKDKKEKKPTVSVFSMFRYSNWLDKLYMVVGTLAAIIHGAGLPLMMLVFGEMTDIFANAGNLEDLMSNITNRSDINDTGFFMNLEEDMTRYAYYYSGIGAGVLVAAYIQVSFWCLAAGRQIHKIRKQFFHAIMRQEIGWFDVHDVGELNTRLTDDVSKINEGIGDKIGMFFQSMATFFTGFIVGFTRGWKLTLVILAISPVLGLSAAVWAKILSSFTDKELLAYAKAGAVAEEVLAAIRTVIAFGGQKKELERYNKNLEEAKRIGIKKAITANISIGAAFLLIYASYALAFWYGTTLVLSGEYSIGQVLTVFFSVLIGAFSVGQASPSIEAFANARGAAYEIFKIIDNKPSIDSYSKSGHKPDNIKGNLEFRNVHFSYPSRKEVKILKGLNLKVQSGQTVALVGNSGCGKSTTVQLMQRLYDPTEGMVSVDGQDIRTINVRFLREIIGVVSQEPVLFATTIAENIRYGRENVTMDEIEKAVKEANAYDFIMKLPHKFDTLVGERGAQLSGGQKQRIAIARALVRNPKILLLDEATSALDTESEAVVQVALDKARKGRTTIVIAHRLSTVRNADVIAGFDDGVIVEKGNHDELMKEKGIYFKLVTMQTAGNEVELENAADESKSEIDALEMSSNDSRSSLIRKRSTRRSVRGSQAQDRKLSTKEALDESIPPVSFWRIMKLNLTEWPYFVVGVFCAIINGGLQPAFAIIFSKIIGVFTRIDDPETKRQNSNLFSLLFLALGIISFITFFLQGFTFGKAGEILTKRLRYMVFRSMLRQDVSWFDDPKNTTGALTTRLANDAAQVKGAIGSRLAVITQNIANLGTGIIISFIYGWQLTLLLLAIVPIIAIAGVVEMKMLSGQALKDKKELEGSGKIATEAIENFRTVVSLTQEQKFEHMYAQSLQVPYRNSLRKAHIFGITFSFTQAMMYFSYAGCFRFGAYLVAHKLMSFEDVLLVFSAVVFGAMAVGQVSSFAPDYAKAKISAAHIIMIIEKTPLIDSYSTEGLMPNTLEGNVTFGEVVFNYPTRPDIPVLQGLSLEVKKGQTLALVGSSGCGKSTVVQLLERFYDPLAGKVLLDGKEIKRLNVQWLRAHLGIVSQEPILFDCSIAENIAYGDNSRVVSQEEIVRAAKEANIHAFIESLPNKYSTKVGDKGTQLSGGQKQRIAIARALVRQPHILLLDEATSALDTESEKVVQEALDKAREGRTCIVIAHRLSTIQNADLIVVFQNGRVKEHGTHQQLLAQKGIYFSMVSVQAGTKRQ
Chain of cytochrome P450 3A4 (P08684 whole entry): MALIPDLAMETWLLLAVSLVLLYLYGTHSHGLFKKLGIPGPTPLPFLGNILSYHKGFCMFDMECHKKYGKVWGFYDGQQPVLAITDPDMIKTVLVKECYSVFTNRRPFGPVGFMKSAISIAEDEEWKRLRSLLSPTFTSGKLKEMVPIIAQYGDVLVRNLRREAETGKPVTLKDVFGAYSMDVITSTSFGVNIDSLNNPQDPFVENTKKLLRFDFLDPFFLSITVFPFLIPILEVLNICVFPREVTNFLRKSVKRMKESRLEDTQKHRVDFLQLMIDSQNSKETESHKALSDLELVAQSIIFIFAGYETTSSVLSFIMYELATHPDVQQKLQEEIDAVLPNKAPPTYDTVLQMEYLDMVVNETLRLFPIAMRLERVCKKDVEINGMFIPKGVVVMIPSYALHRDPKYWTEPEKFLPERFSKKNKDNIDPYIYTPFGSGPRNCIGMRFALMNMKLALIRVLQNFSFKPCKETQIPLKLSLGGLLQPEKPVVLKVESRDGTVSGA

For the compound `O=C(N[C@H]1CCCC[C@@H]1O)[C@H]1CN(Cc2ccc(-n3cccn3)cc2)c2ccccc2O1` [VU0486846, (2R)-N-[(1S,2S)-2-Hydroxycyclohexyl]-4-[(4-pyrazol-1-ylphenyl)-methyl]-2,3-dihydro-1,4-benzoxazine-2-carboxamide], in data set [1] (MDCK), the “human P-gp substrate” value is reported as “not a human P-gp substrate”. In data set [1] (human, MDCK), this compound returned an apparent permeability (Papp) of 30 ×10⁻⁶ cm/s. Besides, in data set [1] (human, MDCK-MDR1), the efflux ratio was determined as 0.9. Also, the fraction unbound in data set [2] amounted to 0.03. Further, in data set [3], the IC50 is 5000 nM. The compound also yielded a fraction unbound at 4 h in data set [4] of 0.11. The “Magnitude of LTD, PAM + CCh vs CCh alone” value in data set [5] (3 μM VU0486846 + 10 μM CCh, electrically evoked, p < 0.05) is reported as “significant increase in the magnitude of LTD”. Further, the “Change in fEPSP slope, compound alone (agonist activity in PFC)” value in data set [5] (3 μM bath application 20 min, electrically evoked layer V fEPSPs) was “no significant change”. For the same compound, the “Magnitude of LTD, PAM + OxoM vs OxoM alone” value in data set [5] (10 μM VU0486846 + 3 μM OxoM, optically evoked, p < 0.05) was “significantly enhanced”. For the same compound, the “Activity at rat M2–M5 (selectivity)” value is “highly selective” in data set [6] and “inactive” in data set [6] (listed as 16). In addition, the EC50 is 308 nM in data set [7] (Human M1 CRC EC50, Figure 4A); 310 nM in data set [7] (M1 PAM EC50, human M1, high expression line, EC20 ACh); 295 nM in data set [7] (M1 PAM pEC50, human M1, high expression line, EC20 ACh); 4070 nM and 4270 nM in data set [7] (M1 agonist activity pEC50, human M1, high expression line, compound alone); 380 nM in data set [8] (M1 PAM EC50, dog M1 line, low expression); 389 nM in data set [8] (M1 PAM pEC50, dog M1 line, low expression). Besides, the EC50 in data set [8] (M1 agonist activity EC50, dog M1 line, compound alone) was greater than 10000 nM. Further, in data set [7] (human M1, high expression line), the “M1 PAM efficacy, % ACh Max” value is on record as 85 ± 2 % ACh Max. Further, the “M1 agonist activity, % ACh Max” value in data set [7] (human M1, high expression line, compound alone) is 39 ± 3 % ACh Max and 29 ± 6 % ACh Max. Also, the Emax was 78 ± 1% in data set [8] (read-out: M1 PAM efficacy, % ACh Max) and 18 ± 0.2% in data set [8] (read-out: M1 agonist activity, % ACh Max).
